Results as given in ChEMBL document CHEMBL1155887, “Structure-activity relationships of 2-aryl-1H-indole inhibitors of the NorA efflux pump in Staphylococcus aureus” (2008).
Values after ≈ are worked out from the molar mass of the structure shown. Active and inactive are the calls of the source. The calls are words filed in the database; no cut-off is given here.

What was measured:
[1] = molecular target: T1, Quinolone resistance protein NorA (Staphylococcus aureus) (UniProt P0A0J7); experiment: Inhibition of NorA efflux pump in NorA knockout Staphylococcus aureus K1758 assessed as drug level required for two fold potentiation of berberine MIC at 1.56 to 100 ug/mL after 20 hrs by serial dilution method
T1 sequence (whole entry): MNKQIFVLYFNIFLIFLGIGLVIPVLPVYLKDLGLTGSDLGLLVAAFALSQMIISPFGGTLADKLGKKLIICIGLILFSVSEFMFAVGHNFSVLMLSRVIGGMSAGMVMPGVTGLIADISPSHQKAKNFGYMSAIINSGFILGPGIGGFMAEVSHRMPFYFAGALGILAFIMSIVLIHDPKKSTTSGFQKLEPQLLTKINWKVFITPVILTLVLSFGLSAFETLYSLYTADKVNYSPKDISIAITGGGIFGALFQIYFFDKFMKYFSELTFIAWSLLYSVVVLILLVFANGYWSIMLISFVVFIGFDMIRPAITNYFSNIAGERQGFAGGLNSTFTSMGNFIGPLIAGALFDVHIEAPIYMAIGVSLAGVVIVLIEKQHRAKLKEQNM

[2] = molecular target: T1, Quinolone resistance protein NorA (Staphylococcus aureus); experiment: Inhibition of NorA efflux pump in wild type Staphylococcus aureus 8325-4 assessed as drug level required for two fold potentiation of berberine MIC at 1.56 to 100 ug/mL after 20 hrs by serial dilution method
Method in brief: (§1)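 Checkerboard of serial 2-fold dilutions of berberine chloride against inhibitor, with inhibitor at 1.56–100 µg/mL. Berberine ranges were 12.5–100 µg/mL for 8325-4 and 200–800 µg/mL for K2378. Each agent was also diluted alone. Cells at 5 10^5 CFU/mL (final), 37 °C for 20 h, read at 600 nm; OD <0.05 counted as no growth. Inhibitor MIC is the lowest concentration lowering the berberine MIC at least 2-fold.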

[3] = molecular target: T1, Quinolone resistance protein NorA (Staphylococcus aureus); experiment: Inhibition of NorA efflux pump in Staphylococcus aureus K2378 overexpressing NorA assessed as drug level required for two fold potentiation of berberine MIC at 1.56 to 100 ug/mL after 20 hrs by serial dilution method; method in brief: as §1
Staphylococcus aureus [4] = experiment: Antibacterial activity against NorA knockout Staphylococcus aureus K1758 after 18 to 20 hrs by serial dilution method; assay type: functional
Method in brief: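 Compound alone, without berberine: cells at 10^5 CFU/mL in broth, serial 2-fold dilutions of compound, 18–20 h at 37 °C, growth read at 600 nm. MIC is the lowest concentration giving complete growth inhibition. The testing limit was 1000 µM.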

Staphylococcus aureus [5] = experiment: Antibacterial activity against wild type Staphylococcus aureus 8325-4 after 18 to 20 hrs by serial dilution method; assay type: functional
Method in brief: (§2)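 Compound alone, without berberine. Cells at 10^5 CFU/mL inoculated into broth and given serial 2-fold dilutions of compound. Incubated 18–20 h at 37 °C, with growth read as absorbance at 600 nm. MIC is the concentration completely inhibiting growth; testing limit 1000 µM.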

[6] = molecular target: T1, Quinolone resistance protein NorA (Staphylococcus aureus); experiment: Inhibition of NorA efflux pump overexpressed Staphylococcus aureus K2361 assessed as increase in antibacterial activity of berberine at 0.8 ug/mL
[7] = molecular target: T1, Quinolone resistance protein NorA (Staphylococcus aureus); experiment: Inhibition of NorA efflux pump in wild type Staphylococcus aureus 8325-4 assessed as ratio of berberine MIC in presence to absence of inhibitor
[8] = molecular target: T1, Quinolone resistance protein NorA (Staphylococcus aureus); experiment: Inhibition of NorA efflux pump overexpressing Staphylococcus aureus 8325-4 K2378 assessed as ratio of berberine MIC in presence to absence of inhibitor
[9] = molecular target: T1, Quinolone resistance protein NorA (Staphylococcus aureus); experiment: Inhibition of NorA efflux pump overexpressed Staphylococcus aureus K2361 assessed as increase in antibacterial activity of berberine at 3 ug/mL
[10] = molecular target: T1, Quinolone resistance protein NorA (Staphylococcus aureus); experiment: Inhibition of NorA efflux pump overexpressed in Staphylococcus aureus 1199B assessed as increase in susceptibility to ciprofloxacin at 1.5 ug/mL by serial broth microdilution method
Staphylococcus aureus [11] = experiment: Antibacterial activity against Staphylococcus aureus K2378 overexpressing NorA after 18 to 20 hrs by serial dilution method; assay type: functional; method in brief: as §2
Escherichia coli [12] = experiment: Antibacterial activity against Escherichia coli O157:H7; assay type: functional
Method in brief: (§3)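 Gram-negative and Gram-positive panel, MIC in µg/mL. Highest concentration tested was 200 µg/mL for E. coli O157:H7 and 100 µg/mL for Clostridium perfringens.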

Escherichia coli [13] = experiment: Antibacterial activity against Escherichia coli BW-25113; assay type: functional
Method in brief: (§4)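 Panel of Gram-negative and Gram-positive non-Clostridium strains, compound alone: MIC in µg/mL, with 200 µg/mL the highest concentration tested.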

Escherichia coli [14] = experiment: Antibacterial activity against Escherichia coli UT189; assay type: functional; method in brief: as §4
Salmonella typhimurium = experiment: Antibacterial activity against Salmonella Typhimurium CS132; assay type: functional, Salmonella enterica subsp. enterica serovar Typhimurium; settings: Salmonella enterica; method in brief: as §4
Pseudomonas aeruginosa [15] = experiment: Antibacterial activity against Pseudomonas aeruginosa PAO1; assay type: functional; method in brief: as §4
Pseudomonas aeruginosa [16] = experiment: Antibacterial activity against Pseudomonas aeruginosa PA14; assay type: functional; method in brief: as §4
Clostridioides difficile [17] = experiment: Antibacterial activity against Clostridium difficile VP110463; assay type: functional
Method in brief: (§5)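 Clostridium difficile panel, compound alone: MIC in µg/mL, with 100 µg/mL the highest concentration tested.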

Clostridioides difficile [18] = experiment: Antibacterial activity against Clostridium difficile CD196; assay type: functional; method in brief: as §5
Clostridioides difficile [19] = experiment: Antibacterial activity against Clostridium difficile CD2001; assay type: functional; method in brief: as §5
Enterococcus faecalis [20] = experiment: Antibacterial activity against Enterococcus faecalis MMH594; assay type: functional; method in brief: as §4
Enterococcus faecalis [21] = experiment: Antibacterial activity against Enterococcus faecalis V583; assay type: functional; method in brief: as §4
Enterococcus faecalis [22] = experiment: Antibacterial activity against Enterococcus faecalis OG1RF; assay type: functional; method in brief: as §4
Clostridium perfringens = experiment: Antibacterial activity against Clostridium perfringens; assay type: functional; method in brief: as §3

| Compound | Activity [1] | MIC (Staphylococcus aureus [4]) [µM] | MIC (Staphylococcus aureus [5]) [µM] | MIC [2] [µM] | MIC [3] | other results |
| --- | --- | --- | --- | --- | --- | --- |
| O=C(O)c1ccc2[nH]c(-c3ccccc3)cc2c1 | inactive | > 1000 | > 1000 |  |  | Activity [2]: inactive; Activity [3]: inactive |
| O=[N+]([O-])c1ccc2[nH]c(-c3cc(OCc4ccccc4)ccc3CO)cc2c1 |  |  |  |  |  | fold change (FC) [6]: > 15 |
| c1ccc(-c2cc3ccccc3[nH]2)cc1 [2-PHENYL-1H-INDOLE] | inactive | > 1000 | > 1000 | 65 | 259 µM | Ratio [7]: 4; Ratio [8]: 4 |
| OCc1ccccc1-c1cc2ccccc2[nH]1 | inactive | > 1000 | > 1000 | 45 | 45 µM |  |
| COC(=O)c1ccc2[nH]c(-c3ccccc3)cc2c1 | inactive | > 1000 | > 1000 |  |  | Activity [2]: inactive; Activity [3]: inactive |
| COC(=O)c1ccc(-c2cc3ccccc3[nH]2)cc1 | inactive | > 1000 | > 1000 | 20 | 40 µM |  |
| OCc1cccc(-c2cc3ccccc3[nH]2)c1 | inactive | > 1000 | > 1000 | 45 | 45 µM |  |
| O=[N+]([O-])c1ccc2[nH]c(-c3ccccc3CO)cc2c1 |  | > 1000 | > 1000 | 47 | 47 µM | MIC [1]: 24 µM |
| O=[N+]([O-])c1ccc2[nH]c(-c3ccc(CO)cc3)cc2c1 |  | > 1000 | > 1000 | 2 | 2 µM | MIC [1]: 5 µM |
| O=[N+]([O-])c1ccc2[nH]c(-c3ccccc3)cc2c1 |  | > 1000 | > 1000 | 1.3 | 1.3 µM | Activity [9]: Active; MIC [1]: 0.63 µM; Ratio [7]: 2; Ratio [8]: 2; fold change (FC) [10]: 4 |
| COC(=O)c1cccc(-c2cc3ccccc3[nH]2)c1 |  | > 1000 | > 1000 | 5 | 10 µM | MIC [1]: 40 µM |
| CCCOS(=O)(=O)c1ccc2[nH]c(-c3ccccc3)cc2c1 |  | 79.3 (≈ 25 µg/mL) | 79.3 (≈ 25 µg/mL) |  |  | MIC (Staphylococcus aureus [11]): 79.3 µM (≈ 25 µg/mL) |
| O=S(=O)(O)c1ccc2[nH]c(-c3ccccc3)cc2c1 | inactive | > 1000 | > 1000 |  |  | Activity [2]: inactive; Activity [3]: inactive |
| OCc1ccc2[nH]c(-c3ccccc3)cc2c1 |  | 14 (≈ 3.13 µg/mL) | 28 (≈ 6.25 µg/mL) |  |  | MIC (Staphylococcus aureus [11]): 28 µM (≈ 6.25 µg/mL); MIC (Escherichia coli [12]): > 200 µg/mL; MIC (Escherichia coli [13]): > 200 µg/mL; MIC (Escherichia coli [14]): > 200 µg/mL; MIC (Salmonella typhimurium): > 200 µg/mL; MIC (Pseudomonas aeruginosa [15]): > 200 µg/mL; MIC (Pseudomonas aeruginosa [16]): > 200 µg/mL; MIC (Clostridioides difficile [17]): > 100 µg/mL; MIC (Clostridioides difficile [18]): > 100 µg/mL; MIC (Clostridioides difficile [19]): > 100 µg/mL; MIC (Enterococcus faecalis [20]): > 200 µg/mL; MIC (Enterococcus faecalis [21]): > 200 µg/mL; MIC (Enterococcus faecalis [22]): > 200 µg/mL; MIC (Clostridium perfringens): > 100 µg/mL |
| COC(=O)c1ccc(-c2cc3cc([N+](=O)[O-])ccc3[nH]2)cc1 | inactive | > 1000 | > 1000 | 17 | inactive |  |
| COS(=O)(=O)c1ccc2[nH]c(-c3ccccc3)cc2c1 |  | 174 (≈ 50 µg/mL) | 174 (≈ 50 µg/mL) |  |  | MIC (Staphylococcus aureus [11]): 174 µM (≈ 50 µg/mL) |
| OCc1ccc(-c2cc3ccccc3[nH]2)cc1 | inactive | > 1000 | > 1000 | 22 | 45 µM |  |
| NS(=O)(=O)c1ccc2[nH]c(-c3ccccc3)cc2c1 | inactive | > 1000 | > 1000 |  |  | Activity [2]: inactive; Activity [3]: inactive |
| O=[N+]([O-])c1ccc2[nH]c(-c3cccc(CO)c3)cc2c1 |  | > 1000 | > 1000 | 5 | 9 µM | MIC [1]: 9 µM |
| COC(=O)c1cccc(-c2cc3cc([N+](=O)[O-])ccc3[nH]2)c1 |  | > 1000 | > 1000 | 1 | 1 µM | MIC [1]: 0.51 µM |
| COC(=O)c1ccccc1-c1cc2ccccc2[nH]1 | inactive | > 1000 | > 1000 | 20 | 20 µM |  |
| N#Cc1ccc2[nH]c(-c3ccccc3)cc2c1 | inactive | > 1000 | > 1000 | 3.6 | 7.1 µM | Ratio [7]: 2; Ratio [8]: 2 |
| COc1ccc2cc3[n+](cc2c1OC)CCc1cc2c(cc1-3)OCO2 [BERBERINE CHLORIDE] |  | 67 | 269 |  |  | MIC (Staphylococcus aureus [11]): 2150 µM |
| COC(=O)c1ccccc1-c1cc2cc([N+](=O)[O-])ccc2[nH]1 | inactive | > 1000 | > 1000 | 34 | inactive |  |
